Reference: PubChem BioAssay AID1296 (Columbia University Molecular Screening Center, 2008)
Out of some 130,000 compounds screened, about 1,000 (0.77%) were called active. Inconclusive results (about 1%) are left out.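 The calls were made as follows: active = activation at 2 µM above a set limit, confirmed on inspection of the cell images; inconclusive = above the set limit but not confirmed on image inspection; inactive = the rest.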 Only a selection was taken, and actives are over-represented in it overall.

Assay: activators of insulin promoter-driven GFP, primary screen, imaging, TRM-6 cells, eGFP reporter, cell count (AID 1296);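 as to activation: share of cells whose green reporter signal exceeds an intensity cutoff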;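 as to normalized cell count: cells counted after 48 h compound exposure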
Conditions: at 2 µM; activation: stronger effect = higher value, plate-scaled: unstimulated 0, stimulated control 100; normalized cell count: measured here: cell count (toxicity)
In short: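 Test system: human fetal islet-derived TRM-6 cells with tamoxifen-inducible insulin promoter–eGFP reporter; schedule: overnight tamoxifen, then two-day compound incubation at 37 °C; measured by: high-content imaging of fixed cells with Hoechst nuclear stain; evaluation: percent cells above green-intensity threshold, converted to percent activation versus plate controls; control set: stimulated and unstimulated wells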

SMILES	activation	normalized cell count [%]
Cc1nn(-c2ccccc2)c(C)c1NC(=O)COc1ccc(Cl)cc1Cl	3.7% (inactive)	120
CCOC(=O)c1c(NC(=O)c2ccc(Br)o2)sc2c1CCCC2	-3.7% (inactive)	119
Cc1ccc(C(=O)N/C(=C/c2cccs2)C(=O)N2CCCCC2)cc1	0% (inactive)	111
Cc1ccc(S(=O)(=O)NC(=O)COc2ccccc2C)cc1	-81.2% (inactive)	150
Cc1cccc(C(=O)N2CCCN(C(=O)c3cccc(C)c3)CC2)c1	3.23% (inactive)	110
CCOC(=O)N1CCN(C(=O)COc2ccc(Cl)cc2C)CC1	193% (inactive)	63.4
O=C(CSc1nn(-c2ccc(F)cc2)c(=S)s1)NC1CCS(=O)(=O)C1 (stereo unspecified)	5.88% (inactive)	104
COc1ccccc1-c1nc(SC)n[nH]1	-5.26% (inactive)	131
CC(NC(=O)Nc1ccc2c(c1)OCO2)c1ccncc1 (stereo unspecified)	-5.26% (inactive)	112
CCCC1NC(=S)NC(C)=C1C(C)=O (stereo unspecified)	7.14% (inactive)	103
CC1CC(C)CN(C(=O)CSc2ccsc2[N+](=O)[O-])C1 (stereo unspecified)	0% (inactive)	74.7
C=CCN(c1ccc(C(=O)Nc2cc(C)cc(C)c2)cc1)S(C)(=O)=O	8.11% (inactive)	119
O=C(CSc1nc2ccccc2o1)N1c2ccccc2Sc2ccc(Cl)cc21	-4.44% (inactive)	77.2
CN(C)c1nnnn1-c1ccc(Cl)cc1	0% (inactive)	128
COC(=O)c1ccc(Cc2ccccc2)o1	-92.9% (inactive)	83.1
Cc1ccccc1OCCOc1ccc([N+](=O)[O-])cc1/C=N/n1cnnc1	107% (inactive)	5.92
CC1CCCN(CCOCCOc2ccccc2-c2ccccc2)C1 (stereo unspecified)	7.14% (inactive)	133
CN1CCN(C(=O)/C(=C\c2ccc3c(c2)OCO3)NC(=O)c2cccs2)CC1	-8.33% (inactive)	121
O=C1OC(NC(=O)c2ccccc2)C(N2CCOCC2)=C1Cl (stereo unspecified)	162% (active)	118
Cc1nnc(SCc2cccc(Cl)c2)n(N)c1=O	508% (active)	36.8
O=C(CSCc1ccc([N+](=O)[O-])cc1)Nc1cccc(C(=O)Nc2ccccc2C(=O)O)c1	8.33% (inactive)	107
Cc1nc2ccccc2cc1C(=O)N/N=C/c1ccc([N+](=O)[O-])cc1	-75% (inactive)	81

SMILES	activation	normalized cell count [%]
Cc1[nH]c2ccccc2c1SCC(=O)Nc1nccs1	5.56% (inactive)	140
CCN1/C(=C\c2ccc3ccccc3[n+]2CC)Sc2cc(C)ccc21	567% [fluoresces] (active)	15.3
CCN(CC)CCn1c(/N=C/c2cc(Br)ccc2O)nc2ccccc21	149% (inactive)	133
O=C(c1ccc(Cl)c([N+](=O)[O-])c1)N1CCN(c2ccccc2)CC1	4.35% (inactive)	49.2
CC1Cc2ccccc2N1C(=O)CSc1nc2ccccc2o1 (stereo unspecified)	7.14% (inactive)	87.7
Cc1nc(SCc2ccc(F)cc2)c([N+](=O)[O-])[nH]1	9.09% (inactive)	97.3
COC(=O)c1ccccc1NC(=S)NC(=O)c1ccccc1F	0% (inactive)	112
CN(c1ccc(OCC(=O)OCC(=O)Nc2cccc([N+](=O)[O-])c2)cc1)S(=O)(=O)c1ccc(F)cc1	-8.57% (inactive)	119
O=C(CSc1nc2ccc([N+](=O)[O-])cc2[nH]1)c1ccc(Cl)cc1	-3.7% (inactive)	85.9
Cn1cccc1-c1nc2ccccc2n1C	300% (active)	75.7
Cc1ccc(C(=O)CSc2nc3ccccc3c(=O)n2N)o1	-5.26% (inactive)	137
CCOC(=O)CNC(=O)CSc1ccc2nnc(-c3cccnc3)n2n1	0% (inactive)	132
CC(C)CNC(=S)Nc1ccc(F)cc1	-6.9% (inactive)	136
COc1cc(NC(=S)NNC(=O)CC(C)C)c(OC)cc1Cl	9.38% (inactive)	70.7
COc1ccc(OCC(=O)N2CCN(C(=O)COc3ccccc3)CC2)cc1	411% (active)	70.2
CC1=NN(C(=O)Cc2ccc(C)cc2)C(O)(c2cccnc2)C1 (stereo unspecified)	-5.41% (inactive)	170
O=C(Nc1ccccc1N1CCCCC1)c1cccc(F)c1	5.71% (inactive)	92.9
COC(=O)c1cc(OC)c(OC)cc1NC(=O)CSc1ccc(C)cc1	3.33% (inactive)	108
O=C(CN1CCOCC1)N1CCCc2c1c(=O)oc1ccc(OCc3ccccc3)cc21	21.5% (inactive)	118
O=C(Nc1ccccc1C(=O)NCCCn1ccnc1)c1ccc(Cl)cc1Cl	289% (inactive)	61.3
CC1(C)C2CC=C(/C=N/NC(=O)c3ccc(Cl)cc3)C1C2 (stereo unspecified)	-3.33% (inactive)	104
Cc1ccsc1C1C(C#N)=C(N)OC2=C1C(=O)CC(C)(C)C2 (stereo unspecified)	0% (inactive)	62.4

SMILES	activation	normalized cell count [%]
COC(=O)c1ccc(CSc2ccccc2C)o1	230% (active)	122
CN(C)CCCCCN(C)Cc1cc2ccccc2o1	319% (active)	86.1
Cc1ccc(C(C)(C)C)c(OCCCCN2CCCC2)c1	-1.96% (inactive)	97.2
CCNC(=S)N(CCc1c(C)[nH]c2ccc(C)cc12)Cc1ccco1	340% (active)	55.7
Cn1c(SCC(=O)N2CCCc3ccccc32)nc2ccccc2c1=O	57.1% (inactive)	100
N#C/C(=C/c1ccc(N2CCCCC2)o1)C(=O)NCCc1c[nH]c2ccccc12	257% (active)	92.9
COc1ccc(N2CCN(C(=O)c3ccc4c(Cl)c5c(nc4c3)CCCC5)CC2)cc1	0% (inactive)	94.9
CCCn1nnnc1NC(=O)COc1ccc(Cl)cc1C	9.09% (inactive)	95.5
OC1CSc2nc3ccccc3n2C1 (stereo unspecified)	0% (inactive)	81.8
CC1(C)CC(=O)C(N=Nc2ccc(S(=O)(=O)N3CCCCCC3)cc2)=C(O)C1	0% (inactive)	78.9
CCN(CC)CC1(O)CCN(C(=O)c2ccc(Cl)c(Cl)c2)CC1	275% (active)	33.3
COC(=O)[C@H]1Cc2cnoc2C[C@]1(C)C(=O)O	0% (inactive)	176
COc1cccc(OC)c1C(=O)Nc1ccc(Cc2ccncc2)cc1	6.67% (inactive)	107
Cc1cccc(C(=O)Nc2ccc(CC(=O)O)cc2)c1	226% (inactive)	56.2
O=C(c1ccccc1)c1ccc2nc(N3CCCCC3)c3nncn3c2c1	320% (active)	70
CCC1SC(CC)C(=O)N(CC(=O)NC2CCCCC2)C1=O (stereo unspecified)	-8.33% (inactive)	80.9
Cc1onc(C(=O)NN)c1C(=O)N1CCN(C(c2ccccc2)c2ccccc2)CC1	-81.8% (inactive)	29.3
COc1ccc(C(=O)N/N=c2\oc3ccccc3cc2C(N)=O)cc1	0% (inactive)	70.8
Cc1cc(C)cc(NC(=O)CSc2ccccc2)c1	525% (active)	53.5
Cc1ccc(NC(=O)c2ccn(C(=O)Nc3ccccc3)n2)c(C)c1	0% (inactive)	123
CC(C)C(C)(C#N)NC(=O)CSc1nncn1-c1ccccc1 (stereo unspecified)	-7.14% (inactive)	91.1
O=C(Nc1cccc(Cl)c1)Nc1nnc(-c2ccccc2)o1	4.65% (inactive)	60.8

SMILES	activation	normalized cell count [%]
N#C/C(=C\c1ccc(N2CCOCC2)o1)C(=O)N1CCOCC1	7.41% (inactive)	99.1
Cc1cccc(CSc2nnc(Cn3c(=O)sc4ccccc43)n2C)c1	-50% (inactive)	79.6
Cc1ccc(S(=O)(=O)N(CC(=O)N2CCc3ccccc3C2)c2cccc(Cl)c2)cc1	5% (inactive)	94.9
Cc1cccc(-n2cc(CN3CCN(C(=O)c4ncn[nH]4)CC3)c(-c3cccc(F)c3)n2)c1	0% (inactive)	108
CCn1c(SCC(=O)Nc2nccs2)nnc1-c1ccco1	0% (inactive)	131
COC(=O)c1ccc(C(=O)OC)c(NC(=S)N2CCN(c3ccc(F)cc3)CC2)c1	403% (active)	89.4
Cc1c(C(=O)N2CCOCC2)[nH]c2ccc(OCc3ccccc3)cc12	104% (active)	126
COC(=O)Cc1c(O)ccn(Cc2cccc(C(F)(F)F)c2)c1=O	2.86% (inactive)	159
COc1ccc(C2CC(c3cccs3)Nc3nnnn32)cc1 (stereo unspecified)	-78.6% (inactive)	120
CCOc1ccc(NC(=S)NC(=O)/C=C/c2ccc(OC)cc2)c([N+](=O)[O-])c1	8.82% (inactive)	139
COc1cccc(NC(=O)CN(C)C(C)C(=O)Nc2ccc(C#N)cc2)c1 (stereo unspecified)	8.11% (inactive)	96.1
Cc1nnc(SCC(=O)N2CCOCC2)[nH]c1=O	0% (inactive)	145
O=C(NC1CCCC1)C(NS(=O)(=O)c1ccc(Br)s1)c1ccccc1 (stereo unspecified)	107% (inactive)	72.4
CN1CCC(OC(=O)COc2ccc(Cl)cc2Cl)CC1	453% (active)	63.1
CCN(CC(=O)Nc1ccc(Cl)c(S(=O)(=O)N(C)C)c1)Cc1nc2ccccc2c(=O)[nH]1	8.33% (inactive)	83.9
Cc1ccccc1C(OCCN(C)C)C1CCCCC1 (stereo unspecified)	-9.38% (inactive)	72.9
N#Cc1ccc(Oc2cc(C(F)(F)F)nc(-c3ccccn3)n2)cc1	-9.09% (inactive)	91.7
Cc1ccc(-n2c(Cc3cccs3)nnc2SCC(=O)OC(C)C)cc1	-7.69% (inactive)	48
Cc1ccc(-c2noc(CSc3nnc(-c4ccccc4)n3C)n2)cc1	-8.33% (inactive)	65.9
O=C(Nc1ccccc1)c1ccc2nsnc2c1	193% (active)	111
Cc1ccc2c(Cl)c(C(=O)NCCCn3ccnc3)sc2c1	352% (inactive)	42
CCOc1nnc(C)c2c(C)n(-c3cccc(Cl)c3)nc12	162% (active)	134
